According to ChEMBL document CHEMBL1149678, “Synthesis and structure-activity relationship of RXR antagonists based on the diazepinylbenzoic acid structure” (Bioorg Med Chem Lett, 2007):

System: not listed separately
Test: Bioavailability in rat at 1 mg/kg, iv and 3 mg/kg, po
Assay type: ADME, organism-based
Conditions: in vivo
Summary of the method: (§1)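 Rats given the compound as a 1 mg/kg intravenous bolus or 3 mg/kg perorally as a suspension. Blood was sampled at various time points up to 24 h, and parent compound levels were measured by LC/MS. Clearance, terminal half-life and steady-state volume of distribution come from the iv profile, Cmax and tmax from the po profile, and bioavailability from comparing iv and po dosing.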

Row | bioavailability [%] | Compound
1 | 21 | CCCN1c2ccc(NS(=O)(=O)c3cccc(C(F)(F)F)c3)cc2N=C(c2ccc(C(=O)O)cc2)c2cc3c(cc21)C(C)(C)CCC3(C)C
2 | 36 | CCN1c2ccc(NS(=O)(=O)c3cccc(C(F)(F)F)c3)cc2N=C(c2ccc(C(=O)O)cc2)c2cc3c(cc21)C(C)(C)CCC3(C)C

System: not listed separately
Test: Plasma clearance in rat at 1 mg/kg, iv
Assay type: ADME, organism-based
Set-up: dose 1 mg/kg, route intravenous
Conditions: not given
Summary of the method: as §1

Row | clearance [mL/min/kg] | Compound
3 | 6.67 | CCCN1c2ccc(NS(=O)(=O)c3cccc(C(F)(F)F)c3)cc2N=C(c2ccc(C(=O)O)cc2)c2cc3c(cc21)C(C)(C)CCC3(C)C
4 | 8.33 | CCN1c2ccc(NS(=O)(=O)c3cccc(C(F)(F)F)c3)cc2N=C(c2ccc(C(=O)O)cc2)c2cc3c(cc21)C(C)(C)CCC3(C)C

Target: T1, Retinoic acid receptor RXR-alpha (Homo sapiens, UniProt P19793)
T1 sequence (P19793 whole entry): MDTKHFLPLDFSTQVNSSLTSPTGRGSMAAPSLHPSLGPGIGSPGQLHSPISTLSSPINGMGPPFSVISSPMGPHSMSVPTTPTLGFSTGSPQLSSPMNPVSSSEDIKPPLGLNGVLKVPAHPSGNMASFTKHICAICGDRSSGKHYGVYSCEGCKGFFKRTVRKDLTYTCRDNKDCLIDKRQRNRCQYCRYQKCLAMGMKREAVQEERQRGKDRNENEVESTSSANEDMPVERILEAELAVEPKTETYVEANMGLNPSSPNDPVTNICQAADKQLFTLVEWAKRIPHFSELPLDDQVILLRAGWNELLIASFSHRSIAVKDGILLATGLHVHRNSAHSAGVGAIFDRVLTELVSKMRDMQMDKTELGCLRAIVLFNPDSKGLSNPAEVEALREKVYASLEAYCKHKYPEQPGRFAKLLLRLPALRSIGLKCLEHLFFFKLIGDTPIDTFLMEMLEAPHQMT
Test: Antagonist activity at human RXRalpha expressed in […] cells assessed as inhibition of LG-100268-induced transactivation
Assay type: functional, cell-based, HEK293
Conditions: not given

Row | Compound | IC50 [nM]
5 | CN1c2ccc(NC(=O)Cc3ccccc3)cc2N=C(c2ccc(C(=O)O)cc2)c2cc3c(cc21)C(C)(C)CCC3(C)C | 2500
6 | CN1c2ccc(NC(=O)NCc3ccccc3)cc2N=C(c2ccc(C(=O)O)cc2)c2cc3c(cc21)C(C)(C)CCC3(C)C | 2500
7 | CN1c2ccc(NC(=O)c3cccc(C(F)(F)F)c3)cc2N=C(c2ccc(C(=O)O)cc2)c2cc3c(cc21)C(C)(C)CCC3(C)C | 4100
8 | CN1c2ccc(NCc3ccccc3)cc2N=C(c2ccc(C(=O)O)cc2)c2cc3c(cc21)C(C)(C)CCC3(C)C | > 100000
9 | CN1c2ccc(NC(=O)C34CC5CC(CC(C5)C3)C4)cc2N=C(c2ccc(C(=O)O)cc2)c2cc3c(cc21)C(C)(C)CCC3(C)C | 7200
10 | CCC(=O)Nc1ccc2c(c1)N=C(c1ccc(C(=O)O)cc1)c1cc3c(cc1N2C)C(C)(C)CCC3(C)C | 7100
11 | CCCCNc1ccc2c(c1)N=C(c1ccc(C(=O)O)cc1)c1cc3c(cc1N2C)C(C)(C)CCC3(C)C | > 100000
12 | CN1c2ccc(NS(=O)(=O)c3cccc4ccccc34)cc2N=C(c2ccc(C(=O)O)cc2)c2cc3c(cc21)C(C)(C)CCC3(C)C | 3400
13 | Cc1ccc(S(=O)(=O)Nc2ccc3c(c2)N=C(c2ccc(C(=O)O)cc2)c2cc4c(cc2N3C)C(C)(C)CCC4(C)C)cc1 | 2500
14 | CCCC(=O)Nc1ccc2c(c1)N=C(c1ccc(C(=O)O)cc1)c1cc3c(cc1N2C)C(C)(C)CCC3(C)C | 3900
15 | CCCCNC(=O)Nc1ccc2c(c1)N=C(c1ccc(C(=O)O)cc1)c1cc3c(cc1N2C)C(C)(C)CCC3(C)C | 3400
16 | CN1c2ccc(NS(=O)(=O)c3ccccc3F)cc2N=C(c2ccc(C(=O)O)cc2)c2cc3c(cc21)C(C)(C)CCC3(C)C | 4400
17 | CN1c2ccc(NS(=O)(=O)/C=C/c3ccccc3)cc2N=C(c2ccc(C(=O)O)cc2)c2cc3c(cc21)C(C)(C)CCC3(C)C | 2900

Molecules with a lower IC50, results first:

Row | IC50 [nM] | Compound
18 | 1300 | CN1c2ccc(NC(=O)Cc3ccc(F)cc3)cc2N=C(c2ccc(C(=O)O)cc2)c2cc3c(cc21)C(C)(C)CCC3(C)C
19 | 2100 | CCCS(=O)(=O)Nc1ccc2c(c1)N=C(c1ccc(C(=O)O)cc1)c1cc3c(cc1N2C)C(C)(C)CCC3(C)C
20 | 1500 | CN1c2ccc(NS(=O)(=O)c3cccc(C(F)(F)F)c3)cc2N=C(c2ccc(C(=O)O)cc2)c2cc3c(cc21)C(C)(C)CCC3(C)C
21 | 1600 | CN1c2ccc(NC(=O)c3ccc(F)cc3)cc2N=C(c2ccc(C(=O)O)cc2)c2cc3c(cc21)C(C)(C)CCC3(C)C
22 | 910 | CCCCS(=O)(=O)Nc1ccc2c(c1)N=C(c1ccc(C(=O)O)cc1)c1cc3c(cc1N2C)C(C)(C)CCC3(C)C
23 | 850 | CCCCS(=O)(=O)Nc1ccc2c(c1)N=C(c1ccc(C(=O)O)cc1)c1cc3c(cc1N2CCC)C(C)(C)CCC3(C)C
24 | 2300 | CN1c2ccc(NS(=O)(=O)c3cccc(F)c3)cc2N=C(c2ccc(C(=O)O)cc2)c2cc3c(cc21)C(C)(C)CCC3(C)C
25 | 1700 | CN1c2ccc(NS(=O)(=O)c3ccc(F)cc3)cc2N=C(c2ccc(C(=O)O)cc2)c2cc3c(cc21)C(C)(C)CCC3(C)C
26 | 190 | CCCN1c2ccc(NS(=O)(=O)c3cccc(C(F)(F)F)c3)cc2N=C(c2ccc(C(=O)O)cc2)c2cc3c(cc21)C(C)(C)CCC3(C)C
27 | 160 | CCN1c2ccc(NS(=O)(=O)c3cccc(C(F)(F)F)c3)cc2N=C(c2ccc(C(=O)O)cc2)c2cc3c(cc21)C(C)(C)CCC3(C)C

System: not listed separately
Test: Tmax in rat at 3 mg/kg, po
Assay type: ADME, organism-based
Set-up: dose 3 mg/kg, route oral
Conditions: in vivo
Summary of the method: as §1

Row | Tmax [h] | Compound
28 | 4 | CCCN1c2ccc(NS(=O)(=O)c3cccc(C(F)(F)F)c3)cc2N=C(c2ccc(C(=O)O)cc2)c2cc3c(cc21)C(C)(C)CCC3(C)C
29 | 4.7 | CCN1c2ccc(NS(=O)(=O)c3cccc(C(F)(F)F)c3)cc2N=C(c2ccc(C(=O)O)cc2)c2cc3c(cc21)C(C)(C)CCC3(C)C

System: not listed separately
Test: Terminal elimination half life in rat at 1 mg/kg, iv
Assay type: ADME, organism-based
Set-up: dose 1 mg/kg, route intravenous
Conditions: in vivo
Summary of the method: as §1

Row | half-life [h] | Compound
30 | 1.8 | CCCN1c2ccc(NS(=O)(=O)c3cccc(C(F)(F)F)c3)cc2N=C(c2ccc(C(=O)O)cc2)c2cc3c(cc21)C(C)(C)CCC3(C)C
31 | 2.1 | CCN1c2ccc(NS(=O)(=O)c3cccc(C(F)(F)F)c3)cc2N=C(c2ccc(C(=O)O)cc2)c2cc3c(cc21)C(C)(C)CCC3(C)C

System: not listed separately
Test: Volume of distribution at steady state in rat at 1 mg/kg, iv
Assay type: ADME, organism-based
Set-up: dose 1 mg/kg, route intravenous
Conditions: in vivo, read-out: Vdss
Summary of the method: as §1

Row | Vd [L/kg] | Compound
32 | 1.1 | CCCN1c2ccc(NS(=O)(=O)c3cccc(C(F)(F)F)c3)cc2N=C(c2ccc(C(=O)O)cc2)c2cc3c(cc21)C(C)(C)CCC3(C)C
33 | 1.2 | CCN1c2ccc(NS(=O)(=O)c3cccc(C(F)(F)F)c3)cc2N=C(c2ccc(C(=O)O)cc2)c2cc3c(cc21)C(C)(C)CCC3(C)C

Target: T1, Retinoic acid receptor RXR-alpha
Test: Antagonist activity at human RXRalpha expressed in […] cells assessed as inhibition of 9-cis-retinoic acid-induced transactivation
Assay type: functional, cell-based, HEK293
Conditions: not given

Row | Compound | IC50 [nM]
34 | CN1c2ccc(NC(=O)Cc3ccccc3)cc2N=C(c2ccc(C(=O)O)cc2)c2cc3c(cc21)C(C)(C)CCC3(C)C | 970
35 | CN1c2ccc(NC(=O)NCc3ccccc3)cc2N=C(c2ccc(C(=O)O)cc2)c2cc3c(cc21)C(C)(C)CCC3(C)C | 2800
36 | CN1c2ccc(NC(=O)c3cccc(C(F)(F)F)c3)cc2N=C(c2ccc(C(=O)O)cc2)c2cc3c(cc21)C(C)(C)CCC3(C)C | 4200
37 | CN1c2ccc(NCc3ccccc3)cc2N=C(c2ccc(C(=O)O)cc2)c2cc3c(cc21)C(C)(C)CCC3(C)C | > 10000
38 | CN1c2ccc(NC(=O)C34CC5CC(CC(C5)C3)C4)cc2N=C(c2ccc(C(=O)O)cc2)c2cc3c(cc21)C(C)(C)CCC3(C)C | 2900
39 | CCC(=O)Nc1ccc2c(c1)N=C(c1ccc(C(=O)O)cc1)c1cc3c(cc1N2C)C(C)(C)CCC3(C)C | 2200
40 | CCCCNc1ccc2c(c1)N=C(c1ccc(C(=O)O)cc1)c1cc3c(cc1N2C)C(C)(C)CCC3(C)C | > 10000
41 | CN1c2ccc(NS(=O)(=O)c3cccc4ccccc34)cc2N=C(c2ccc(C(=O)O)cc2)c2cc3c(cc21)C(C)(C)CCC3(C)C | 850
42 | Cc1ccc(S(=O)(=O)Nc2ccc3c(c2)N=C(c2ccc(C(=O)O)cc2)c2cc4c(cc2N3C)C(C)(C)CCC4(C)C)cc1 | 430
43 | CCCC(=O)Nc1ccc2c(c1)N=C(c1ccc(C(=O)O)cc1)c1cc3c(cc1N2C)C(C)(C)CCC3(C)C | 1800
44 | CCCCNC(=O)Nc1ccc2c(c1)N=C(c1ccc(C(=O)O)cc1)c1cc3c(cc1N2C)C(C)(C)CCC3(C)C | 3300
45 | CN1c2ccc(NS(=O)(=O)c3ccccc3F)cc2N=C(c2ccc(C(=O)O)cc2)c2cc3c(cc21)C(C)(C)CCC3(C)C | 2300
46 | CN1c2ccc(NS(=O)(=O)/C=C/c3ccccc3)cc2N=C(c2ccc(C(=O)O)cc2)c2cc3c(cc21)C(C)(C)CCC3(C)C | 400

Further lines, results first:

Row | IC50 [nM] | Compound
47 | 880 | CN1c2ccc(NC(=O)Cc3ccc(F)cc3)cc2N=C(c2ccc(C(=O)O)cc2)c2cc3c(cc21)C(C)(C)CCC3(C)C
48 | 250 | CCCS(=O)(=O)Nc1ccc2c(c1)N=C(c1ccc(C(=O)O)cc1)c1cc3c(cc1N2C)C(C)(C)CCC3(C)C
49 | 480 | CN1c2ccc(NS(=O)(=O)c3cccc(C(F)(F)F)c3)cc2N=C(c2ccc(C(=O)O)cc2)c2cc3c(cc21)C(C)(C)CCC3(C)C
50 | 1700 | CN1c2ccc(NC(=O)c3ccc(F)cc3)cc2N=C(c2ccc(C(=O)O)cc2)c2cc3c(cc21)C(C)(C)CCC3(C)C
51 | 370 | CCCCS(=O)(=O)Nc1ccc2c(c1)N=C(c1ccc(C(=O)O)cc1)c1cc3c(cc1N2C)C(C)(C)CCC3(C)C
52 | 140 | CCCCS(=O)(=O)Nc1ccc2c(c1)N=C(c1ccc(C(=O)O)cc1)c1cc3c(cc1N2CCC)C(C)(C)CCC3(C)C
53 | 1200 | CN1c2ccc(NS(=O)(=O)c3cccc(F)c3)cc2N=C(c2ccc(C(=O)O)cc2)c2cc3c(cc21)C(C)(C)CCC3(C)C
54 | 190 | CN1c2ccc(NS(=O)(=O)c3ccc(F)cc3)cc2N=C(c2ccc(C(=O)O)cc2)c2cc3c(cc21)C(C)(C)CCC3(C)C
55 | 76 | CCCN1c2ccc(NS(=O)(=O)c3cccc(C(F)(F)F)c3)cc2N=C(c2ccc(C(=O)O)cc2)c2cc3c(cc21)C(C)(C)CCC3(C)C
56 | 95 | CCN1c2ccc(NS(=O)(=O)c3cccc(C(F)(F)F)c3)cc2N=C(c2ccc(C(=O)O)cc2)c2cc3c(cc21)C(C)(C)CCC3(C)C

System: not listed separately
Test: Cmax in rat at 3 mg/kg, po
Assay type: ADME, organism-based
Set-up: dose 3 mg/kg, route oral
Conditions: in vivo
Summary of the method: as §1

Row | Cmax [nM] | Compound
57 | 519 | CCCN1c2ccc(NS(=O)(=O)c3cccc(C(F)(F)F)c3)cc2N=C(c2ccc(C(=O)O)cc2)c2cc3c(cc21)C(C)(C)CCC3(C)C
58 | 468 | CCN1c2ccc(NS(=O)(=O)c3cccc(C(F)(F)F)c3)cc2N=C(c2ccc(C(=O)O)cc2)c2cc3c(cc21)C(C)(C)CCC3(C)C
